Data: the array DNA melting data of Ke et al. (doi:10.1101/2024.01.08.574731)

Key:
[1] = melting temperature; fluorescence melt of hairpins on a sequencing array, two-state fit, raised by 9.35 °C to match UV melts; conditions: sodium 0.088 M
Summary of the method: (§1)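 Hairpins were imaged by Cy3 fluorescence on a sequenced MiSeq flow cell with annealed Cy3 and quencher oligos, in 50 mM Na-HEPES pH 8.0, 25 mM NaCl, in 2.5 °C steps up to 60 °C. Bootstrapped two-state fits of normalised signals gave melting temperature and folding enthalpy. Four replicates were combined by inverse variance, and fitted temperatures were raised by 9.35 °C to match UV melts.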

[2] = folding enthalpy; higher = less favourable; fluorescence melt of hairpins on a sequencing array, two-state fit; conditions: sodium 0.088 M
Summary of the method: as §1

Sequence	Tm [1]	folding enthalpy [2]
GCGCAGCGAAAGCTCAGC ((..(((....)))..))	41 °C	-7.58 kcal/mol
GCGCAGGGAAACCCACGC (((..((....))..)))	43.9 °C	-26.7 kcal/mol
GCGCAGGGAAACTTGCGC (((((.(....).)))))	60.2 °C	-43.4 kcal/mol
GCGCATCGAAAGATCCGC (((.(((....))).)))	47.8 °C	-28.5 kcal/mol
GCGCATGGAAACACGCAC (.((.((....)).)).)	29 °C	-13.8 kcal/mol
GCGCCACCGAAAGGTCGC (((..(((....))))))	51.4 °C	-23.5 kcal/mol
GCGCCAGGAAACCGGCGC (((((.(....).)))))	69.1 °C	-22.8 kcal/mol
GCGCCAGGAAACTAGCGC ((((.((....)).))))	52.5 °C	-42.1 kcal/mol
GCGCCAGGAAACTGGTGC ((.((((....)))).))	65 °C	-30.6 kcal/mol
GCGCCCGGAAACAGGCGC (((((.(....).)))))	66.7 °C	-31.7 kcal/mol
GCGCCGCGAAAGCAGGGC ((.(.((....)).).))	57.4 °C	-13.1 kcal/mol
GCGCCGCGAAAGCCGGGC ((.(.((....)).).))	55.3 °C	-15.8 kcal/mol
GCGCCGCGAAAGCGCCGC (((.(((....))).)))	65.2 °C	-22.4 kcal/mol
GCGCCTCGAAAGAGCCGC (((.(((....))).)))	52.2 °C	-37.9 kcal/mol
GCGCGACGAAAGTCACGC (((.(((....))).)))	68.9 °C	-36.3 kcal/mol
GCGCGAGCGAAAGCTCGC (((..(((....))))))	69.1 °C	-6.17 kcal/mol
GCGCGAGGAAACCCGCGC (((((.(....).)))))	69.1 °C	-33.8 kcal/mol
GCGCGCCCGAAAGGGCGC (((..(((....))))))	68.4 °C	-4.64 kcal/mol
GCGCGCGAAAGCGAACGC ((((((....)))..)))	60 °C	-22.9 kcal/mol
GCGCGCGAAAGCGCCCGC ((((((....)))..)))	45.8 °C	-9.74 kcal/mol
GCGCGCGAAAGCGGCCGC ((((((....)))..)))	59 °C	-15.3 kcal/mol
GCGCGCGAAAGCGTACGC ((((((....)))..)))	61.5 °C	-17.5 kcal/mol
GCGCGGCGAAAGCCATGC ((..(((....)))..))	53.3 °C	-16.4 kcal/mol
GCGCGGCGAAAGCCTTGC ((..(((....)))..))	46.1 °C	-16 kcal/mol

Sequence	Tm [1]	folding enthalpy [2]
GCGCGGGGAAACCCGCAC (.(((((....))))).)	53.9 °C	-8.32 kcal/mol
GCGCTACCGAAAGGTCGC (((..(((....))))))	51.4 °C	-30.8 kcal/mol
GCGCTACGAAAGTACCGC (((.(((....))).)))	48.5 °C	-36.1 kcal/mol
GCGCTCCGAAAGGATCGC (((.(((....))).)))	59.2 °C	-41 kcal/mol
GCGCTCGAAAGAGCCCGC ((((((....)))..)))	43.4 °C	-11.8 kcal/mol
GCGCTCGAAAGAGGCCGC ((((((....)))..)))	47.5 °C	-16.5 kcal/mol
GCGCTCGAAAGAGTTCGC ((((((....)))..)))	43.8 °C	-22.1 kcal/mol
GCGCTCGGAAACAAGCGC (((((.(....).)))))	55.9 °C	-46.7 kcal/mol
GCGCTCGGAAACGAGCAC (.(((((....))))).)	51.5 °C	-10.4 kcal/mol
GCGCTCGGAAACGGGTGC ((.(.((....)).).))	51.6 °C	-53.1 kcal/mol
GCGCTGACGAAAGTCCGC (((..(((....))))))	51 °C	-25.1 kcal/mol
GCGCTGCGAAAGCCGTGC ((.(.((....)).).))	51.9 °C	-21.5 kcal/mol
GCGCTGCGAAAGCGGTGC ((.(.((....)).).))	66.7 °C	-31.8 kcal/mol
GCGCTGGGAAACTAGCGC (((((.(....).)))))	67.1 °C	-32.4 kcal/mol
GCGCTTCGAAAGAATCGC (((.(((....))).)))	51.8 °C	-41.3 kcal/mol
GCGCTTGGAAACAGGCGC ((((.((....)).))))	61.7 °C	-40.6 kcal/mol
GCGGAAACCCGC ((((....))))	50.2 °C	-20.9 kcal/mol
GCGGAAAGCCGC ((((....))))	48.5 °C	-16.3 kcal/mol
GCGGAAATCCGC ((((....))))	51.6 °C	-20.4 kcal/mol
GCGGAACGAAAGTTGCGC (((.(((....))).)))	67.9 °C	-35.6 kcal/mol
GCGGAACGAAAGTTTCGC (((.(((....))).)))	64.8 °C	-51.9 kcal/mol
GCGGAACGCCGC ((((....))))	58.4 °C	-9.84 kcal/mol
GCGGAAGACCGC ((((....))))	52.8 °C	-18.5 kcal/mol
GCGGAAGCCGC ((((...))))	55.8 °C	-15.7 kcal/mol

Sequence	Tm [1]	folding enthalpy [2]
GCGGAAGTCCGC ((((....))))	56 °C	-20.9 kcal/mol
GCGGAATACCGC ((((....))))	54.2 °C	-21.9 kcal/mol
GCGGACGAAAGTCACGC ((((((....))).)))	64.8 °C	-20.9 kcal/mol
GCGGACGAAAGTCCACGC ((((((....)))..)))	58.9 °C	-15.2 kcal/mol
GCGGACGACCGC ((((....))))	53.8 °C	-24.6 kcal/mol
GCGGACGGCCGC ((((....))))	59.4 °C	-37.6 kcal/mol
GCGGACTCCGC ((((...))))	52 °C	-20.5 kcal/mol
GCGGAGATCCGC ((((....))))	54.2 °C	-26.2 kcal/mol
GCGGAGCACCGC ((((....))))	61.6 °C	-11.2 kcal/mol
GCGGAGCCGAAAGGCCGC (((..(((....))))))	61.1 °C	-18.8 kcal/mol
GCGGAGCGAAAGCACAGC ((.(.((....)).).))	58 °C	-17.4 kcal/mol
GCGGAGCGAAAGCCCCGC ((((.((....)).))))	68.7 °C	-35.3 kcal/mol
GCGGAGCGAAAGCCGCGC (((..((....))..)))	66.1 °C	-21.1 kcal/mol
GCGGAGCGAAAGCCTCGC (((..((....))..)))	50.5 °C	-13.8 kcal/mol
GCGGAGCGAAAGCGCTGC ((.(.((....)).).))	57.1 °C	-15.2 kcal/mol
GCGGAGCGAAAGCGTCGC (((..((....))..)))	67 °C	-26.6 kcal/mol
GCGGAGCGAAAGCTCGC (((.(((....))))))	67.4 °C	-17.6 kcal/mol
GCGGAGCGAAAGCTGAGC ((..(((....)))..))	56.5 °C	-14.6 kcal/mol
GCGGAGCGAAAGCTGGGC ((..(((....)))..))	43.2 °C	-7.98 kcal/mol
GCGGAGGCGAAAGCCCGC (((..(((....))))))	66.6 °C	-21.7 kcal/mol
GCGGAGGGAAACCCCCGC ((((.((....)).))))	57.6 °C	-38.9 kcal/mol
GCGGAGGGCCGC ((((....))))	53.9 °C	-15.4 kcal/mol
GCGGAGGTCCGC ((((....))))	56.4 °C	-24.4 kcal/mol
GCGGAGTCCCGC ((((....))))	55.7 °C	-21.1 kcal/mol

Sequence	Tm [1]	folding enthalpy [2]
GCGGAGTTCCGC ((((....))))	59.6 °C	-23.4 kcal/mol
GCGGATAACCGC ((((....))))	53 °C	-19.6 kcal/mol
GCGGATAGCCGC ((((....))))	54.9 °C	-26.6 kcal/mol
GCGGATCCCCGC ((((....))))	56.4 °C	-23.3 kcal/mol
GCGGATCCCGC ((((...))))	53.6 °C	-23.4 kcal/mol
GCGGATCGAAAGATCGC (((.(((....))))))	58.1 °C	-25.6 kcal/mol
GCGGATCTCCGC ((((....))))	59.6 °C	-25.3 kcal/mol
GCGGATGGAAACGTTCGC (((.(.(....).).)))	44.1 °C	-28.2 kcal/mol
GCGGATGGCCGC ((((....))))	54.6 °C	-21 kcal/mol
GCGGATGTCCGC ((((....))))	57.5 °C	-22.7 kcal/mol
GCGGATTCCGC ((((...))))	54.3 °C	-24.9 kcal/mol
GCGGCAACCCGC ((((....))))	51.9 °C	-24.7 kcal/mol
GCGGCAACCGC ((((...))))	51.7 °C	-23.4 kcal/mol
GCGGCAGCCCGC ((((....))))	59.1 °C	-10.3 kcal/mol
GCGGCATCGAAAGATCGC (((..(((....))))))	45.6 °C	-22.7 kcal/mol
GCGGCCAGCCGC ((((....))))	67.3 °C	-20.5 kcal/mol
GCGGCCGAAAGGCCTCGC ((((((....)))..)))	56.2 °C	-12.5 kcal/mol
GCGGCCGCCGC ((((...))))	55.1 °C	-19.9 kcal/mol
GCGGCCGTCCGC ((((....))))	58.6 °C	-25.8 kcal/mol
GCGGCCTACCGC ((((....))))	55.8 °C	-29.4 kcal/mol
GCGGCCTTCCGC ((((....))))	57.9 °C	-19.9 kcal/mol
GCGGCGCACCGC ((((....))))	59.7 °C	-14.2 kcal/mol
GCGGCGCGAAAGCACAGC ((.(.((....)).).))	63.7 °C	-29.9 kcal/mol
GCGGCGCGAAAGCCCTGC ((.(.((....)).).))	45.6 °C	-18.3 kcal/mol
